Experimental data from ChEMBL document CHEMBL1128560, “Synthesis and structure-activity relationships of analogs of 2'-deoxy-2'-(3-methoxybenzamido)adenosine, a selective inhibitor of trypanosomal glycosomal glyceraldehyde-3-phosphate dehydrogenase” (J Med Chem, 1995).

Tests used:
[1] = Inhibition of glyceraldehyde-3-phosphate dehydrogenase in Trypanosoma brucei
Method in brief: (§1)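 Enzyme sources: human erythrocyte GAPDH, glycosomal GAPDH from T. brucei, and glycosomal GAPDH from L. mexicana. IC50 is the inhibitor concentration at which 50% of enzyme activity remains. Poorly soluble compounds were not tested above their solubility limit, and the remaining activity at that level was recorded instead.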

[2] = TInhibition of glyceraldehyde-3-phosphate dehydrogenase in Leishmania mexicana; method in brief: as §1
[3] = target: Glyceraldehyde-3-phosphate dehydrogenase (Homo sapiens, UniProt P04406); assay: Inhibition of Glyceraldehyde-3-phosphate dehydrogenase in human erythrocytes.; assay type: cell-based; method in brief: as §1
Chain of Glyceraldehyde-3-phosphate dehydrogenase (P04406 whole entry): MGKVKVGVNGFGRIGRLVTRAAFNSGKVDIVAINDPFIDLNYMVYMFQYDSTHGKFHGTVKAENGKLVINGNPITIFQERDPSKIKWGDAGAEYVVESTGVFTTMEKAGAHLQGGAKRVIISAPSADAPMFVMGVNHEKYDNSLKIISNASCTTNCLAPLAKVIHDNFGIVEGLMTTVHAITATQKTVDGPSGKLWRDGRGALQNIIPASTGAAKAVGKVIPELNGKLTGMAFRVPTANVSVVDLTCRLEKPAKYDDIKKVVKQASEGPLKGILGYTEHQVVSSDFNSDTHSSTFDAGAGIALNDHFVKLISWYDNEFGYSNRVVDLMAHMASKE

IC50 [1] [µM]	IC50 [2] [µM]	IC50 [3] [µM]	Compound
1000	500	> 2000	Nc1ncnc2c1ncn2[C@@H]1O[C@H](CO)[C@@H](O)[C@H]1NC(=O)c1ccc2cccnc2c1
> 4000	> 4000		Nc1ncnc2c1ncn2CCNC(=O)c1cccc(Cl)c1
> 4000	> 5000		COc1cccc(C(=O)N[C@@H]2CCC[C@H]2n2cnc3c(N)ncnc32)c1
> 4000	> 4000		Nc1ncnc2c1ncn2[C@@H]1CCC[C@H]1NC(=O)c1ccccc1
500	200	> 2000	Nc1ncnc2c1ncn2[C@@H]1O[C@H](CO)[C@@H](O)[C@H]1NC(=O)c1cccc(Cl)c1
600	500	1300	Nc1ncnc2c1nc(-c1cccs1)n2[C@@H]1O[C@H](CO)[C@@H](O)[C@H]1O
8000	6000	> 10000	Cc1nc(N)c2[nH]cnc2n1
6300	3000	> 10000	Nc1ncnc2c1nc(Br)n2[C@@H]1O[C@H](CO)[C@@H](O)[C@H]1NC(=O)c1ccccc1
3000	3000	> 10000	Nc1ncnc2c1ncn2[C@@H]1O[C@H](CO)[C@@H](O)[C@H]1NC(=O)c1ccc2[nH]cnc2c1
> 4000	> 2000		Nc1ncnc2c1ncn2[C@@H]1CCC[C@H]1NC(=O)c1cccc(Cl)c1
200	200	400	Nc1ncnc2c1ncn2[C@@H]1O[C@H](CO)[C@@H](O)[C@H]1NC(=O)c1ccc(-c2ccccc2)cc1
500	400	600	CCOc1cccc(C(=O)N[C@@H]2[C@H](O)[C@@H](CO)O[C@H]2n2cnc3c(N)ncnc32)c1
9000	9000	> 10000	COc1nc2c(N)ncnc2n1[C@@H]1O[C@H](CO)[C@@H](O)[C@H]1NC(=O)c1ccccc1
> 1000	750	> 2000	CCc1ccc(-c2ccc(C(=O)NC[C@H]3OC(n4cnc5c(N)ncnc54)[C@H](O)[C@@H]3O)cc2)cc1 (stereo partly drawn)
> 1000	> 2000	> 2000	Nc1ncnc2c1nc(SC1CCCCC1)n2C1O[C@H](CO)[C@@H](O)[C@H]1O (stereo partly drawn)
1800	1600	1800	NCCn1c(-c2cccs2)nc2c(N)ncnc21
100000	50000	35000	Nc1ncnc2c1ncn2[C@@H]1O[C@H](CO)[C@@H](O)[C@H]1O [ADENOSINE]
> 2000	> 4000		Cc1ccc(C(=O)NCCn2cnc3c(N)ncnc32)cc1
2200	300	> 10000	COc1cccc(C(=O)N[C@@H]2[C@H](O)[C@@H](CO)O[C@H]2n2cnc3c(N)ncnc32)c1
> 10000	> 10000	> 10000	Nc1ncnc2c1ncn2[C@@H]1O[C@H](CO)[C@@H](O)[C@H]1NCc1ccccc1
500	400	600	Nc1ncnc2c1nc(-c1cccs1)n2CCNCc1ccccc1
> 10000	> 10000	> 10000	CC(C)COC(=O)N[C@@H]1[C@H](O)[C@@H](CO)O[C@H]1n1cnc2c(N)ncnc21
250	250	250	Nc1ncnc2c1ncn2C1O[C@H](CNC(=O)C(c2ccccc2)c2ccccc2)[C@@H](O)[C@H]1O (stereo partly drawn)
2000	4000	8000	Nc1ncnc2c1nc(Sc1ncccn1)n2C1O[C@H](CO)[C@@H](O)[C@H]1O (stereo partly drawn)
1500	700	1500	Nc1ncnc2c1ncn2[C@@H]1CCC[C@H]1NC(=O)c1cccc(Br)c1
> 4000	> 4000		Nc1ncnc2c1ncn2CCNC(=O)c1cccc(F)c1
> 10000	> 10000	> 10000	COc1cccc(C(=O)N[C@@H]2[C@H](O)[C@@H](CO)O[C@H]2n2cnc3c(N)nc(C)nc32)c1
1200	500	1200	Nc1ncnc2c1nc(-c1cccs1)n2[C@@H]1O[C@H](CO)[C@@H](O)[C@H]1NC(=O)c1ccccc1
